The record followed here is paper PMC7302971 (Bioorganic chemistry, 2020).

One experiment addresses HDAC4 (Homo sapiens, UniProt P56524). The experiment is described as follows: HDAC enzyme activity assay. In kind it is biochemical. Conditions: for remaining activity at 50 µM: read-out: Residual HDAC4 activity at 50 μM. In a few lines:
(§1)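 HDAC4 and HDAC8 were in-house recombinant enzymes. Each was preincubated with inhibitor, either a single 50 μM screen or serial dilutions, for 60 min at 30 °C in Tris-HCl pH 8.0/KCl/Pluronic buffer. Substrate was 20 μM Boc-Lys(trifluoroacetyl)-AMC for 60 min at 30 °C, stopped with 1.7 μM SATFMK, and developed with trypsin. AMC fluorescence was read at 350/450 nm and reported as residual activity or as IC50 from a four-parameter logistic fit.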

Experiment [1] addresses T1, HDAC8 (Homo sapiens, UniProt Q9BY41).
T1 sequence (Q9BY41 1-377): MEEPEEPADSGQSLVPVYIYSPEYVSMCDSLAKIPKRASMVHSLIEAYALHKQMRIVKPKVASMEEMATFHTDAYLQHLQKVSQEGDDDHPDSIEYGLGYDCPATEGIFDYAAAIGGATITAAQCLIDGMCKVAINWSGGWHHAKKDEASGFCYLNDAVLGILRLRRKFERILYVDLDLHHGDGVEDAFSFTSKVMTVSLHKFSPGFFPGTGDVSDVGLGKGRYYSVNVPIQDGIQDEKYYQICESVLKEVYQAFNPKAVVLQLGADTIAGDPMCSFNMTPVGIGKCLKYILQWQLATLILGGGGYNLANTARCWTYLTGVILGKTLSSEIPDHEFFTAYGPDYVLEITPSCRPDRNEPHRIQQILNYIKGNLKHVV
Put plainly: Thermal shift assay. In kind it is binding.

In experiment [2] the target is T1, HDAC8. Put plainly: HDAC enzyme activity assay. In kind it is biochemical. Conditions: for remaining activity at 50 µM: read-out: Residual HDAC8 activity at 50 μM. In a few lines:
as §1

For the next experiment, the system named is CEM leukemia cells. The experiment is described as follows: Differential Nuclear Staining. In kind it is cell-based, human. The following applies: 48 h; for cell death at 100 μM: CEM, DNS assay; for CC50: Homo sapiens. In a few lines:
(§2)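 Cells were seeded at 10,000/well and exposed to test compound for 48 h at 1% (v/v) final DMSO. The first screen used a single concentration with controls in quadruplicate. Dose-response used 0.5–100 μM in triplicate. Controls: DMSO vehicle, hydrogen peroxide (positive), untreated (negative). Hoechst 33342 plus PI were added 2 h before automated imaging, and colocalised signal was scored as dead. […] Two-tailed t-test versus DMSO.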

Another experiment has as its system K-562 leukemia cells. Put plainly: Differential Nuclear Staining. In kind it is cell-based, human. The following applies: for cell death at 100 μM: K562, DNS assay, 48 h; for CC50: Homo sapiens, K562, 48 h. A digest of the protocol: as §2
The test system of the next experiment is KCL-22 leukemia cells. Put plainly: Differential Nuclear Staining. In kind it is cell-based, human. Conditions: for cell death at 100 μM: KCL22, DNS assay, 48 h. A digest of the protocol: as §2

Some results are limits rather than exact numbers.

Chain of HDAC4 (P56524 648-1057 limits assumed): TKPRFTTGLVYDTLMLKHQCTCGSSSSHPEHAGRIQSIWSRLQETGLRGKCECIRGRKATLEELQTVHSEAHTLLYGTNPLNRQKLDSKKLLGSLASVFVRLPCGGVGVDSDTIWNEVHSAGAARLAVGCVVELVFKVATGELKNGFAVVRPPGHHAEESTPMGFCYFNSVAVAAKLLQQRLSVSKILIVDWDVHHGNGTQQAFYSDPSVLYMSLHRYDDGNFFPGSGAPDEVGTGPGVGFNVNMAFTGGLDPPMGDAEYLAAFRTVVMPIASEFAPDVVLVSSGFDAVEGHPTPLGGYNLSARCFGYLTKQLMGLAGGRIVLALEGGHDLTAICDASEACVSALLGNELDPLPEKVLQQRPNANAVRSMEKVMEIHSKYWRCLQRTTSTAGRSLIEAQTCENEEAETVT

For `O=C(CN1C(=O)SC(=Cc2ccccn2)C1=O)Nc1ccc(F)cc1F` [Compound P5, N-(2,4-difluorophenyl)-2-(2,4-dioxo-5-(pyridin-2-ylmethylene)thiazolidin-3-yl)acetamide], the IC50 at HDAC4 was 50 µM; against HDAC8 [2], greater than 50 µM. The remaining activity at 50 µM stood at 59% on HDAC4 and 80% at HDAC8 [2]. The “Thermal shift (ΔT), stabilizing effect on HDAC8” value (shortened to “Thermal shift (ΔT)”) at HDAC8 [1] is listed as “did not confer significant stability to the protein”.
In the case of `Cc1ccc(NC(=O)CN2C(=O)SC(=Cc3ccccn3)C2=O)cc1` [Compound P12, 2-(2,4-dioxo-5-(pyridin-2-ylmethylene)thiazolidin-3-yl)-N-(p-tolyl)acetamide], the “cell death at 100 μM” value with CEM leukemia cells worked out at 38.67% cell death at 100 μM; with K-562 leukemia cells, 39.42% cell death at 100 μM; in the experiment on KCL-22 leukemia cells, 24.81% cell death at 100 μM. Besides, the results for the remaining activity at 50 µM on HDAC4 and on HDAC8 [2] were 100% and 75%, respectively. Besides, the “Thermal shift (ΔT)” value at HDAC8 [1] is “did not confer significant stability to the protein”. Further, on HDAC8 [2], the IC50 was 47 ± 1.1 µM.
For `O=C(CN1C(=O)SC(=Cc2ccccn2)C1=O)Nc1ccc(Br)c(Br)c1` [Compound P25, N-(3,4-dibromophenyl)-2-(2,4-dioxo-5-(pyridin-2-ylmethylene)thiazolidin-3-yl)acetamide], the CC50 in the experiment on CEM leukemia cells was found to be 39 ± 1.69 µM; with K-562 leukemia cells, 65.6 ± 1.13 µM; with KCL-22 leukemia cells (Homo sapiens, KCL-22, 48 h), 82.2 ± 0.32 µM. Further, the IC50 at HDAC4 and against HDAC8 [2] was greater than 50 µM throughout. Further, the remaining activity at 50 µM on HDAC4 amounted to 86%; at HDAC8 [2], 89%.
In the case of `O=C(CN1C(=O)SC(=Cc2ccccn2)C1=O)Nc1cc(C(F)(F)F)ccc1Cl` [Compound P9, N-(2-chloro-5-(trifluoromethyl)phenyl)-2-(2,4-dioxo-5-(pyridin-2-ylmethylene)thiazolidin-3-yl)acetamide], the “cell death at 100 μM” value in the experiment on CEM leukemia cells is 4.80% cell death at 100 μM; in the experiment with KCL-22 leukemia cells it was 6.54% cell death at 100 μM. Besides, the remaining activity at 50 µM was 100% on HDAC4 and 38% on HDAC8 [2]. The molecule further displayed a cytotoxic concentration (CC50) with K-562 leukemia cells of 102 ± 2.45 µM. Besides, on HDAC8 [1], the “Thermal shift (ΔT)” value is given as “did not confer significant stability to the protein”.
Consider `O=C(CN1C(=O)SC(=Cc2ccccn2)C1=O)Nc1ccc(Cl)c(Cl)c1` [Compound P8, N-(3,4-dichlorophenyl)-2-(2,4-dioxo-5-(pyridin-2-ylmethylene)thiazolidin-3-yl)acetamide], for which it took 36.9 ± 1.11 µM to reach half-maximal cytotoxicity with CEM leukemia cells (CC50). Further, the IC50 on HDAC4 and against HDAC8 [2] was greater than 50 µM throughout. Also, the remaining activity at 50 µM on HDAC4 came out at 100%; at HDAC8 [2] it was 82%. Besides, the entries for the “cell death at 100 μM” value in the experiment on K-562 leukemia cells and in the experiment on KCL-22 leukemia cells were 40.28% cell death at 100 μM and 29.22% cell death at 100 μM, respectively.

The IC50 is the concentration at which inhibition is half-maximal. Read a high IC50 as weaker potency. For orientation: CC50 means the concentration at which the toxic effect on the cells reaches its halfway point. Low values mean greater toxicity to the cells, high ones lower toxicity to the cells.
